Data as given in ChEMBL document CHEMBL1126277, “6-substituted decahydroisoquinoline-3-carboxylic acids as potent and selective conformationally constrained NMDA receptor antagonists” (J Med Chem, 1992).

Tests used:
[1] = system: Mus musculus; test: Minimum effective dose measures the in vivo N-methyl-D-aspartate glutamate receptor antagonist activity of compound and its ability to protect mice from lethality induced by 200 mg/kg ip injection of NMDA.; format: functional; conditions: route intraperitoneal, read-out: MED
Method in brief: (§1)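 Mice were given the compound ip 30 min before an ip challenge of NMDA at 200 mg/kg, a dose lethal to ≥95% of animals. Survival was scored with five animals tested per dose. MED was taken as the lowest dose protecting >50% of animals, meaning at least three of five survived.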

[2] = biological target: Glutamate NMDA receptor; test: Displacement of [3H]CGS-19,755 from glutamate recognition site of N-methyl-D-aspartate glutamate receptor complex; format: protein-complex assay, Rattus norvegicus
[3] = In vitro inhibition of 40 uM NMDA induced depolarization in rat cortical slices.
[4] = system: Mus musculus; test: Minimum effective dose measures the in vivo NMDA antagonist activity of compound and its ability to protect mice from lethality induced by 200 mg/kg ip injection of NMDA.; format: functional; conditions: route intraperitoneal; for minimal effective dose: Mus musculus, ip, read-out: MED; for MED: NMDA challenge 200 mg/kg, 200 mg/kg; method in brief: as §1
[5] = biological target: Glutamate NMDA receptor; test: In vitro compound's ability to displace [3H]-CGS-19,755 binding as a measure of its affinity for the glutamate recognition site on the NMDA receptor complex.; format: protein-complex assay

| SMILES | minimal effective dose [1] | IC50 [2] | IC50 [3] | minimal effective dose [4] | MED [4] | IC50 [5] |
| --- | --- | --- | --- | --- | --- | --- |
| O=C(O)C1Cc2cc(CP(=O)(O)O)ccc2CN1 (stereo not drawn) | > 160 mg/kg | 13.8 µM | 34.4 µM |  |  |  |
| O=C(O)C1CC2CC(CP(=O)(O)O)CCC2CN1 (stereo not drawn) | > 160 mg/kg | > 10 µM | > 100 µM |  |  |  |
| O=C(O)[C@@H]1C[C@H]2CC(CP(=O)(O)O)CC[C@H]2N1 (stereo partly drawn) | > 160 mg/kg | > 10 µM | > 100 µM |  |  |  |
| O=C(O)C1NCCC2CC(Cc3nnn[nH]3)CCC21 (stereo not drawn) | 160 mg/kg |  | 7.8 µM |  |  |  |
| O=C(O)[C@H]1C[C@@H](Cc2nnn[nH]2)CCN1 |  |  | 4.2 µM | 5 mg/kg |  |  |
| O=C(O)C1CC2C[C@@H](Cc3nnn[nH]3)CCC2CN1 (stereo in doubt; 32a) |  |  | 1.39 µM |  | 2.5 mg/kg |  |
| O=C(O)C1CC2C[C@@H](Cc3nnn[nH]3)CCC2CN1 (stereo in doubt; 32b) |  |  | 4.8 µM |  | 40 mg/kg |  |
| O=C(O)C1Cc2cc(Cc3nnn[nH]3)ccc2CN1 (stereo not drawn) | > 160 mg/kg |  | 36.6 µM |  |  |  |
| O=C(O)C1CC2CC(Cc3nnn[nH]3)CCC2CN1 (stereo not drawn) | > 160 mg/kg | > 10 µM | > 100 µM |  |  |  |
| CN1CCC2(CCCC(CP(=O)(O)O)C2)CC1C(=O)O (stereo not drawn) |  |  |  | > 160 mg/kg |  | > 10 µM |
| O=C(O)[C@@H]1C[C@H]2CC(Cc3nnn[nH]3)CC[C@H]2N1 (stereo partly drawn) | > 160 mg/kg | > 10 µM | > 100 µM |  |  |  |
| O=C(O)[C@@H]1C[C@H](CP(=O)(O)O)CCN1 [SELFOTEL] |  |  | 1.6 µM |  |  |  |
